In brackets after ≈: the same amount, converted by molar mass.
How the values were obtained:
[1] = test system: Staphylococcus aureus; assay: Antimicrobial activity against methicillin-resistant Staphylococcus aureus Ho 4280-0257 with heterozygous 23S rRNA G2576U mutation; type: functional
Outline: (§1)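 MIC by CLSI agar dilution. Resistant clinical enterococcal and S. aureus isolates came mostly from UK patients, a few from Brazil and Austria. Laboratory mutants were selected from clinical isolate ST/02/2121, RN4220 and hypermutable RN4220ΔmutS. Selection used serial broth passage with linezolid rising arithmetically from 0.5 to 10 μg/ml, then repeated subculture on agar with 10 μg/ml linezolid.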

[2] = test system: Staphylococcus aureus; assay: Antimicrobial activity against Staphylococcus aureus ST/02/2121; type: functional; outline: as §1
[3] = test system: Enterococcus faecium; assay: Antimicrobial activity against Enterococcus faecium Ho 5114-0276 with heterozygous 23S rRNA G2576U mutation; type: functional; outline: as §1
[4] = test system: Enterococcus faecium; assay: Antimicrobial activity against Enterococcus faecium 44 with heterozygous 23S rRNA G2576U mutation; type: functional; outline: as §1
[5] = test system: Staphylococcus aureus; assay: Antimicrobial activity against methicillin-resistant Staphylococcus aureus Ho 4280-0258 with heterozygous 23S rRNA G2576U mutation; type: functional; outline: as §1
[6] = test system: Staphylococcus aureus; assay: Antimicrobial activity against Staphylococcus aureus RN4220 deltamutS with 23S rRNA G2576U and A2503G mutation; type: functional; outline: as §1
[7] = test system: Staphylococcus aureus; assay: Antimicrobial activity against Staphylococcus aureus RN4220 with 23S rRNA G2447T mutation; type: functional; outline: as §1
[8] = test system: Staphylococcus aureus; assay: Antimicrobial activity against Staphylococcus aureus RN4220 deltamutS; type: functional; outline: as §1
[9] = test system: Staphylococcus aureus; assay: Antimicrobial activity against Staphylococcus aureus RN4220 with 23S rRNA G2576U mutation; type: functional; outline: as §1
[10] = test system: Enterococcus faecium; assay: Antimicrobial activity against Enterococcus faecium 3 with heterozygous 23S rRNA G2576U mutation
[11] = test system: Enterococcus faecium; assay: Antimicrobial activity against Enterococcus faecium 16 with homozygous 23S rRNA G2576U mutation; type: functional; outline: as §1
[12] = test system: Staphylococcus aureus; assay: Antimicrobial activity against Staphylococcus aureus ST/02/2121 with 23S rRNA T2504C mutation; type: functional; outline: as §1
[13] = test system: Enterococcus faecalis; assay: Antimicrobial activity against Enterococcus faecalis 25 with heterozygous 23S rRNA G2576U mutation; type: functional; outline: as §1
[14] = test system: Enterococcus faecium; assay: Antimicrobial activity against Enterococcus faecium 34 with homozygous 23S rRNA G2576U mutation; type: functional; outline: as §1
[15] = test system: Enterococcus faecium; assay: Antimicrobial activity against Enterococcus faecium Ho 4136-0042; type: functional; details: in the assay text read “H0 4136-0043” for “Ho 4136-0042”
Outline: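 MIC by CLSI agar dilution against a clinical enterococcal isolate. The isolates were either linezolid-susceptible UK clinical isolates (about 100 per group) or among 23 linezolid-resistant clinical enterococci and S. aureus, mostly from UK patients, with a few from Brazil and Austria.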

[16] = test system: Staphylococcus aureus; assay: Antimicrobial activity against methicillin-resistant Staphylococcus aureus B2 with heterozygous 23S rRNA G2576U mutation; type: functional; outline: as §1
[17] = test system: Staphylococcus aureus; assay: Antimicrobial activity against methicillin-resistant Staphylococcus aureus Ho 4280-0256 with heterozygous 23S rRNA G2576U mutation; type: functional; outline: as §1
[18] = test system: Enterococcus faecium; assay: Antimicrobial activity against Enterococcus faecium Ho 4418-0062 with heterozygous 23S rRNA G2576U mutation; type: functional; outline: as §1
[19] = test system: Enterococcus faecalis; assay: Antimicrobial activity against Enterococcus faecalis 9 with heterozygous 23S rRNA G2576U mutation; type: functional; outline: as §1
[20] = test system: Staphylococcus aureus; assay: Antimicrobial activity against Staphylococcus aureus ST/02/2121 with 23S rRNA G2447T mutation; type: functional; outline: as §1
[21] = test system: Enterococcus faecium; assay: Antimicrobial activity against Enterococcus faecium 28 with heterozygous 23S rRNA G2576U mutation; type: functional; outline: as §1
[22] = test system: Staphylococcus aureus; assay: Antimicrobial activity against Staphylococcus aureus RN4220 deltamutS with 23S rRNA G2576U mutation; type: functional; outline: as §1
[23] = test system: Staphylococcus aureus; assay: Antimicrobial activity against methicillin-resistant Staphylococcus aureus Ho 4536-0367 with heterozygous 23S rRNA G2576U mutation; type: functional; outline: as §1
[24] = test system: Enterococcus faecium; assay: Antimicrobial activity against Enterococcus faecium 2 L1 with homozygous 23S rRNA G2576U mutation
[25] = test system: Enterococcus faecium; assay: Antimicrobial activity against Enterococcus faecium 18 with heterozygous 23S rRNA G2576U mutation; type: functional; outline: as §1
[26] = test system: Staphylococcus aureus; assay: Antimicrobial activity against Staphylococcus aureus RN4220 deltamutS revertant with 23S rRNA G2576U mutation; type: functional; outline: as §1
[27] = test system: Enterococcus faecalis; assay: Antimicrobial activity against Enterococcus faecalis Ho 4450-0446 with heterozygous 23S rRNA G2576U mutation; type: functional; outline: as §1
[28] = test system: Staphylococcus aureus; assay: Antimicrobial activity against Staphylococcus aureus RN4220; type: functional; outline: as §1
[29] = test system: Enterococcus faecalis; assay: Antimicrobial activity against Enterococcus faecalis 45 with heterozygous 23S rRNA G2576U mutation; type: functional; outline: as §1
[30] = test system: Enterococcus faecalis; assay: Antimicrobial activity against Enterococcus faecalis 37 with heterozygous 23S rRNA G2576U mutation; type: functional; outline: as §1
[31] = test system: Staphylococcus aureus; assay: Antimicrobial activity against methicillin-resistant Staphylococcus aureus Ho 4536-0368 with heterozygous 23S rRNA G2576U mutation; type: functional; outline: as §1
[32] = test system: Enterococcus faecalis; assay: Antimicrobial activity against Enterococcus faecalis 1 L2 with heterozygous 23S rRNA G2576U mutation; type: functional; outline: as §1
[33] = test system: Enterococcus faecium; assay: Antimicrobial activity against Enterococcus faecium 31 with heterozygous 23S rRNA G2576U mutation; type: functional; outline: as §1

| Structure (SMILES) | MIC [1] | MIC [3] | MIC [4] | MIC [5] | MIC [6] | MIC [7] | MIC [9] | MIC [10] | MIC [11] | MIC [12] | MIC [13] | MIC [14] | MIC [15] | MIC [16] | MIC [17] | MIC [18] | MIC [19] | MIC [20] | MIC [21] | MIC [22] | other results |
| --- | --- | --- | --- | --- | --- | --- | --- | --- | --- | --- | --- | --- | --- | --- | --- | --- | --- | --- | --- | --- | --- |
| CC(=O)NC[C@H]1CN(c2ccc(N3Cc4cn(C)nc4C3)c(F)c2)C(=O)O1 | 8 µg/mL (≈ 21.4 µM) | 2 µg/mL (≈ 5.36 µM) | 4 µg/mL (≈ 10.7 µM) | 8 µg/mL (≈ 21.4 µM) | 8 µg/mL (≈ 21.4 µM) | 8 µg/mL (≈ 21.4 µM) | 4 µg/mL (≈ 10.7 µM) | 16 µg/mL (≈ 42.9 µM) | 16 µg/mL (≈ 42.9 µM) | 8 µg/mL (≈ 21.4 µM) | 16 µg/mL (≈ 42.9 µM) | 32 µg/mL (≈ 85.7 µM) | 16 µg/mL (≈ 42.9 µM) | 8 µg/mL (≈ 21.4 µM) | 4 µg/mL (≈ 10.7 µM) | 16 µg/mL (≈ 42.9 µM) | 16 µg/mL (≈ 42.9 µM) | 4 µg/mL (≈ 10.7 µM) | 8 µg/mL (≈ 21.4 µM) | 8 µg/mL (≈ 21.4 µM) | MIC [2]: 1 µg/mL (≈ 2.68 µM); MIC [8]: 0.5 µg/mL (≈ 1.34 µM); MIC [23]: 2 µg/mL (≈ 5.36 µM); MIC [24]: 32 µg/mL (≈ 85.7 µM); MIC [25]: 8 µg/mL (≈ 21.4 µM); MIC [26]: 8 µg/mL (≈ 21.4 µM); MIC [27]: 2 µg/mL (≈ 5.36 µM); MIC [28]: 0.5 µg/mL (≈ 1.34 µM); MIC [29]: 8 µg/mL (≈ 21.4 µM); MIC [30]: 8 µg/mL (≈ 21.4 µM); MIC [31]: 8 µg/mL (≈ 21.4 µM); MIC [32]: 16 µg/mL (≈ 42.9 µM); MIC [33]: 8 µg/mL (≈ 21.4 µM) |
| CC(=O)NC[C@H]1CN(c2ccc(N3CCOCC3)c(F)c2)C(=O)O1 [LINEZOLID] | 32 µg/mL (≈ 94.9 µM) | 8 µg/mL (≈ 23.7 µM) | 16 µg/mL (≈ 47.4 µM) | 32 µg/mL (≈ 94.9 µM) | 32 µg/mL (≈ 94.9 µM) | 16 µg/mL (≈ 47.4 µM) | 16 µg/mL (≈ 47.4 µM) | 64 µg/mL (≈ 190 µM) | 64 µg/mL (≈ 190 µM) | 16 µg/mL (≈ 47.4 µM) | 32 µg/mL (≈ 94.9 µM) | 64 µg/mL (≈ 190 µM) | 64 µg/mL (≈ 190 µM) | 32 µg/mL (≈ 94.9 µM) | 16 µg/mL (≈ 47.4 µM) | 32 µg/mL (≈ 94.9 µM) | 64 µg/mL (≈ 190 µM) | 16 µg/mL (≈ 47.4 µM) | 16 µg/mL (≈ 47.4 µM) | 16 µg/mL (≈ 47.4 µM) | MIC [23]: 8 µg/mL (≈ 23.7 µM); MIC [24]: 64 µg/mL (≈ 190 µM); MIC [25]: 32 µg/mL (≈ 94.9 µM); MIC [26]: 16 µg/mL (≈ 47.4 µM); MIC [29]: 32 µg/mL (≈ 94.9 µM); MIC [30]: 32 µg/mL (≈ 94.9 µM); MIC [31]: 32 µg/mL (≈ 94.9 µM); MIC [32]: 32 µg/mL (≈ 94.9 µM); MIC [33]: 32 µg/mL (≈ 94.9 µM) |

Reference: ChEMBL document CHEMBL1142093, “In vitro activity of the oxazolidinone RWJ-416457 against linezolid-resistant and -susceptible staphylococci and enterococci” (2007)
